Reference: ChEMBL document CHEMBL1135612, “Identification of potent and selective small-molecule inhibitors of caspase-3 through the use of extended tethering and structure-based drug design” (J Med Chem, 2002)

What was measured:
Caspase-2 = biological target: T1, Caspase-2 (Homo sapiens, UniProt P42575); test: Inhibitory activity against of Caspase-2
T1 sequence (P42575 whole entry): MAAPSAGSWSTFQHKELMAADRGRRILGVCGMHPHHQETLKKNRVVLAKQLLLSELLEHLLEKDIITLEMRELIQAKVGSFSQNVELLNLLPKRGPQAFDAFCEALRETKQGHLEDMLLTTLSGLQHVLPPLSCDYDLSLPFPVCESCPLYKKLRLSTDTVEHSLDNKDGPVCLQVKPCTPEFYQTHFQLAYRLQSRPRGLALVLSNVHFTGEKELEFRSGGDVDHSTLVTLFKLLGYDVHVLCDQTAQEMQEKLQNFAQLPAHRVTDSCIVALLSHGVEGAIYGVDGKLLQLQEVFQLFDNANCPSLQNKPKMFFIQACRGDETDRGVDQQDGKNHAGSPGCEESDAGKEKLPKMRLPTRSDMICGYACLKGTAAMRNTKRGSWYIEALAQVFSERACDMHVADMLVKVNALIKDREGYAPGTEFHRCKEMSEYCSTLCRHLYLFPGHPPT
Procedure, shortened: (§1)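 Human recombinant caspase-1 (3 nM; 4 µM Ac-WEHD-AFC), -2 (17 nM; 40 µM Ac-VDVAD-AFC), -4 (60 nM; 30 µM Ac-WEHD-AFC) or -6 (2 nM; 7 µM Ac-VEID-AFC), final concentrations. Buffer: 25 mM HEPES pH 7.4, 0.1% CHAPS, 50 mM KCl, 5 mM β-ME. Enzyme preincubated 30 min RT with compound titrated in DMSO. Substrate starts reaction. AFC kinetics (ex 365/em 495 nm) read 15 min RT. IC50 from four-parameter fit.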

Caspase-8 = Caspase-8 (Homo sapiens, UniProt Q14790); test: Inhibitory activity against Caspase-8
Caspase-8, sequence (Q14790 217-374 limits assumed): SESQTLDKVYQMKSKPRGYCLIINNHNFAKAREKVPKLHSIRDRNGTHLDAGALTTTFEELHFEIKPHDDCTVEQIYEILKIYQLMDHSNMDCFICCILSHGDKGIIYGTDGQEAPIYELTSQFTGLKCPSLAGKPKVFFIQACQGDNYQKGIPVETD
Caspase-8, sequence (Q14790 385-479 limits assumed): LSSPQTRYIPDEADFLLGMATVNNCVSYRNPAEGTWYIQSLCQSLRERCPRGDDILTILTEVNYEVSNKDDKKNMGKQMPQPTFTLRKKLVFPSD
Procedure, shortened: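 In-house expressed, purified human caspase-8 at 10 nM, final, with 3 µM Ac-IETD-AFC in 100 mM HEPES pH 7.4, 10% sucrose, 0.1% CHAPS, 10 mM DTT. Enzyme was preincubated 30 min at RT with DMSO-titrated compound, and substrate started the reaction. Fluorescence (ex 365/em 495 nm) was read kinetically for 15 min at RT. IC50 came from a four-parameter fit.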

Caspase-7 = biological target: T2, Caspase-7 (Homo sapiens, UniProt P55210); test: Inhibitory activity against Caspase-7
T2 sequence (P55210 whole entry): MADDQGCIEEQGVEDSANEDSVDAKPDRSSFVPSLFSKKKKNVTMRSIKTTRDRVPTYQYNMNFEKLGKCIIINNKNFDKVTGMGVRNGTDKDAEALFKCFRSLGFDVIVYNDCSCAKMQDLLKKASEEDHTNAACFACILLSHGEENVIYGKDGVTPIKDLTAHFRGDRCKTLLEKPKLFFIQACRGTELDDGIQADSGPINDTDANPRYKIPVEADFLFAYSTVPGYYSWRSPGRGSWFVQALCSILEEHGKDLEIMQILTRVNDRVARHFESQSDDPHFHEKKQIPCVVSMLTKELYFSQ
Procedure, shortened: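 Caspase-7 assay: 1 nM recombinant human enzyme and 30 µM Ac-DEVD-AFC, final, in 25 mM HEPES pH 7.4, 0.1% CHAPS, 50 mM KCl, 5 mM CaCl2, 5 mM β-ME. Enzyme preincubated 30 min RT with compound titrated in DMSO, then substrate added. Kinetic AFC fluorescence (ex 365/em 495 nm) over 15 min at RT. IC50 by four-parameter fit.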

Caspase-4 = biological target: T3, Caspase-4 (Homo sapiens, UniProt P49662); test: Inhibitory activity against Caspase-4; procedure, shortened: as §1
T3 sequence (P49662 whole entry): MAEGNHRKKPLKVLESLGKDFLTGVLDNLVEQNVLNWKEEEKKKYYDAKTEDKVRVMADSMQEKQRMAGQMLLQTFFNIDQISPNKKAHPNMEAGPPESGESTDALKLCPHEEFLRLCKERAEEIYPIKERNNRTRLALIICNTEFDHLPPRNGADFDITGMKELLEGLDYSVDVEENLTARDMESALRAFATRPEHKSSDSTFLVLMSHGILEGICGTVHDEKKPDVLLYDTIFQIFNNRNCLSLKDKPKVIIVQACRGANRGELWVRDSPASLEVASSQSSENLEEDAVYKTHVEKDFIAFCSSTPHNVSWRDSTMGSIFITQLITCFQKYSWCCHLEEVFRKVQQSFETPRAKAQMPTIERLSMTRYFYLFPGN

Caspase-5 = biological target: T4, Caspase-5 (Homo sapiens, UniProt P51878); test: Inhibitory activity against Caspase-5
T4 sequence (P51878 whole entry): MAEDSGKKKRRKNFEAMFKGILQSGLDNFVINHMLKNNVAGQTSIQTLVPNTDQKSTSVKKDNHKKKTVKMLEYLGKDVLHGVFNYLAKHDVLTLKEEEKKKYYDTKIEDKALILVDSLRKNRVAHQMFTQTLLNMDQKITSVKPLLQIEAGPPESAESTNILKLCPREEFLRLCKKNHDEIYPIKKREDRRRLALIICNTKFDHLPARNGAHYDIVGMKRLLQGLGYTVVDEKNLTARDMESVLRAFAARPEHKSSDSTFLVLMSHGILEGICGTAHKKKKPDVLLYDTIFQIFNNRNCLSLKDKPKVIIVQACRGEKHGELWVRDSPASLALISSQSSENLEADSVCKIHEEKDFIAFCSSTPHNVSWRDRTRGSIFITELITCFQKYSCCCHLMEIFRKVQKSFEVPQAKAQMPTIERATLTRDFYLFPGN
Procedure, shortened: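 Recombinant human caspase-5 at 83 nM, final, with 30 µM Ac-WEHD-AFC in 100 mM HEPES pH 7.4, 10% sucrose, 0.1% CHAPS, 200 mM NaCl, 10 mM DTT. Enzyme and DMSO-titrated compound stood together 30 min at RT before substrate addition. Fluorescence (ex 365/em 495 nm) followed kinetically 15 min at RT. IC50 came from a four-parameter curve fit.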

Caspase-3 = biological target: T5, Caspase-3 (Homo sapiens, UniProt P42574); test: Inhibitory activity against Caspase-3
T5 sequence (P42574 whole entry): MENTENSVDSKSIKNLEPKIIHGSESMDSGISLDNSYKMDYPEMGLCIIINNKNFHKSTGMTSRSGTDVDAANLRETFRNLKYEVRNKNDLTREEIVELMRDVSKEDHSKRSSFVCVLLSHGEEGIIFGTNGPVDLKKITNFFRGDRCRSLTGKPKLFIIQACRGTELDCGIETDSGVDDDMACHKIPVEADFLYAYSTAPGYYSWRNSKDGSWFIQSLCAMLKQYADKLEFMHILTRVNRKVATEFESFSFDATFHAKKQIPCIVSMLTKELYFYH

Caspase-1 = biological target: T6, Caspase-1 (Homo sapiens, UniProt P29466); test: Inhibitory activity against of Caspase-1; procedure, shortened: as §1
T6 sequence (P29466 whole entry): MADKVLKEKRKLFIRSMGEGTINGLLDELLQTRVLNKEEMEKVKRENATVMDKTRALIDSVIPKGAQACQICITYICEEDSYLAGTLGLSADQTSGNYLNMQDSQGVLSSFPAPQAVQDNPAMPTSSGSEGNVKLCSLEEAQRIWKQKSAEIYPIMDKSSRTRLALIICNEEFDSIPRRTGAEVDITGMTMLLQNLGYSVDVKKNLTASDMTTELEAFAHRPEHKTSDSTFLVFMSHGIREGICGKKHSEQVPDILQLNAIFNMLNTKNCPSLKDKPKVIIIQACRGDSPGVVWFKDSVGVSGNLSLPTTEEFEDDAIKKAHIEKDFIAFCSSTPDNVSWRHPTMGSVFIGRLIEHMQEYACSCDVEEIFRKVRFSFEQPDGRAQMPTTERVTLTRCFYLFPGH

Caspase-6 = biological target: T7, Caspase-6 (Homo sapiens, UniProt P55212); test: Inhibitory activity against Caspase-6; procedure, shortened: as §1
T7 sequence (P55212 whole entry): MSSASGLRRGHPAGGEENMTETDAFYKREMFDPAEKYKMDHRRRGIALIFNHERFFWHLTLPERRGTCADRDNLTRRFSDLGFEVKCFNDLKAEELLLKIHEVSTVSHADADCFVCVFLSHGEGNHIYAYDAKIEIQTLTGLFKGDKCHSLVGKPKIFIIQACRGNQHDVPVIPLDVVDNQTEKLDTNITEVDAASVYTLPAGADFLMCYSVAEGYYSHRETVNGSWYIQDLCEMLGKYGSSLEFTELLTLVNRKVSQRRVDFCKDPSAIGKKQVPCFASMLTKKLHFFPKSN

| Compound | Ki (Caspase-2) | Ki (Caspase-8) | Ki (Caspase-7) | Ki (Caspase-4) | Ki (Caspase-5) | Ki (Caspase-3) | Ki (Caspase-1) | Ki (Caspase-6) |
| --- | --- | --- | --- | --- | --- | --- | --- | --- |
| O=C(O)C[C@H](NC(=O)c1ccc(CNS(=O)(=O)c2ccc(O)c(C(=O)O)c2)s1)C(=O)CSCc1ccccc1Cl | 64 µM | 0.33 µM | 0.13 µM | > 100 µM | 63 µM | 0.02 µM | 3.2 µM | 9.7 µM |
| O=C[C@H](CC(=O)O)NC(=O)c1ccc(CNS(=O)(=O)c2ccc(O)c(C(=O)O)c2)s1 | 21 µM | 0.05 µM | 0.12 µM | 38 µM | 24 µM | 0.12 µM | 1.9 µM | 0.54 µM |
| Cc1cc(CNS(=O)(=O)c2ccc(O)c(C(=O)O)c2)sc1C(=O)N[C@@H](CC(=O)O)C(=O)CSCc1ccccc1Cl | 37 µM | 0.71 µM | 0.94 µM | 27 µM | 36 µM | 0.04 µM | 2.7 µM | 2.4 µM |
| O=C(O)C[C@H](NC(=O)c1cnc(CNS(=O)(=O)c2ccc(O)c(C(=O)O)c2)nc1)C(=O)CSCc1ccccc1Cl | 30 µM | 28 µM | 0.09 µM | 22 µM | 32 µM | 0.02 µM | 25 µM | 0.19 µM |
| CN(Cc1ccc(O)c(C(=O)O)c1)Cc1ccc(C(=O)N[C@@H](CC(=O)O)C(=O)CSCc2ccccc2Cl)s1 | 30 µM | 4 µM | 0.19 µM | 96 µM | 98 µM | 0.09 µM | 12 µM | 22 µM |
| O=C[C@H](CC(=O)O)NC(=O)c1ccc(CNS(=O)(=O)c2ccc(O)c(C(=O)O)c2)nc1 | 0.96 µM | 0.88 µM | 0.13 µM | 92 µM | 22 µM | 0.05 µM | – | 1.4 µM |
| O=C[C@H](CC(=O)O)NC(=O)c1ccc(CNS(=O)(=O)c2ccc(O)c(C(=O)O)c2)cc1 | 9 µM | 0.15 µM | 0.47 µM | 21 µM | 12 µM | 0.2 µM | 0.16 µM | 1 µM |
| O=C(O)C[C@H](NC(=O)c1cnc(CNS(=O)(=O)c2ccc(O)c(C(=O)O)c2)s1)C(=O)CSCc1ccccc1Cl | 16 µM | 19 µM | 0.09 µM | 13 µM | 23 µM | 0.03 µM | 8.3 µM | 2.3 µM |
